Measurements reported in ChEMBL document CHEMBL4425122, “Discovery of 1-(1H-Pyrazolo[4,3-c]pyridin-6-yl)urea Inhibitors of Extracellular Signal-Regulated Kinase (ERK) for the Treatment of Cancers” (J Med Chem, 2016).
In brackets after ≈: the same amount, converted by molar mass. One block for each molecule: values may come before it. Activity calls are given as the source filed them. The rule behind the calls is not given here.

Columns and labels:
[1] = Inhibition of ERK human A375 cells assessed as inhibition of RSK phosphorylation measured after 4 hrs by mesoscale electrochemiluminescent sandwich assay; details: A-375, 4 h
A375-SM [2] = assay: Antitumor activity against human A375SM cells xenografted in mouse assessed as tumor regression at 50 mg/kg, po administered bid for 20 days measured after final dosage relative to vehicle treated control; assay type: functional
Summary of the method: (§1)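 Mice bearing A375SM xenografts dosed orally in PEG300:H2O (50:50 v/v) at 25 or 50 mg/kg BID or 100 mg/kg QD for 20 days, vehicle arm for comparison; tumor volume followed versus vehicle. Plasma exposure (AUC, Cmax, Tmax) measured on day 20.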

[3] = Inhibition of ERK (unknown origin) assessed as inhibition of RSK phosphorylation; parameters: species or system Homo sapiens
[4] = Tmax in mouse xenografted with human A375SM cells at 50 mg/kg, po bid; assay type: ADME, organism-based; details: in vivo; summary of the method: as §1
A375-SM [5] = assay: Antitumor activity against human A375SM cells xenografted in mouse assessed as tumor regression compound administered orally for 20 days measured after final dosage relative to vehicle treated control; assay type: functional
[6] = Cmax in mouse xenografted with human A375SM cells at 100 mg/kg, po qd measured on day 20; assay type: ADME, organism-based; parameters: dose 100 mg/kg, route oral; details: in vivo; summary of the method: as §1
[7] = Oral bioavailability in rat at 1 mg/kg; assay type: ADME, organism-based; details: in vivo
Summary of the method: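 Rats dosed PO at 1 mg/kg as solution in PEG400:H2O (60:40 v/v).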

[8] = biological target: Mitogen-activated protein kinase 1 (Homo sapiens, UniProt P28482); assay: Inhibition of human ERK2 preincubated for 15 mins followed by addition of IMAP peptide substrate and ATP measured after 60 mins by IMAP-FP assay
Summary of the method: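 Final: 0.5 nM hERK2, 900 nM unlabeled + 80 nM labeled peptide, 30 µM ATP; 60 min, quenched with IMAP beads in binding buffer with 24 mM NaCl, read by fluorescence polarization after 60 min.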

[9] = AUC in mouse xenografted with human A375SM cells at 100 mg/kg, po qd measured on day 20; assay type: ADME, organism-based; details: in vivo; summary of the method: as §1
[10] = Protein binding in rat plasma; assay type: ADME, cell-free; details: read-out: PPB (converted)
[11] = Solubility in human FaSSIF at pH 6.5; assay type: physicochemical
Summary of the method: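 Solubility measured in human fasted-state simulated intestinal fluid at pH 6.5.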

[12] = Plasma concentration in mouse xenografted with human A375SM cells at 100 mg/kg, po administered qd for 20 days measured after 24 hrs of final dose; assay type: ADME, organism-based
Summary of the method: (§2)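 A375SM xenograft mice given 100 mg/kg QD orally in PEG300:H2O (50:50 v/v) for 20 days; after final dose on day 20, blood taken at several time points from this arm and vehicle arm for compound exposure and pRSK and pERK levels.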

[13] = biological target: Dual specificity mitogen-activated protein kinase kinase; MEK1/2 (Homo sapiens, UniProt P36507+Q02750); assay: Inhibition of MEK in human A375 cells assessed as inhibition of ERK phosphorylation; assay type: cell-based
[14] = Half life in rat at 0.5 mg/kg, iv; assay type: ADME, organism-based; details: in vivo
Summary of the method: (§3)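 Rats dosed IV at 0.5 mg/kg as solution in PEG400:H2O (60:40 v/v).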

[15] = Volume of distribution at steady state in rat at 0.5 mg/kg, iv; assay type: ADME, organism-based; details: in vivo, read-out: Vdss; summary of the method: as §3
Homo sapiens [16] = species on record: Homo sapiens; assay: Selectivity ratio, ratio of IC50 for recombinant human GST-tagged ERK2 expressed in Escherichia coli to IC50 for MEK1 (unknown origin)
Summary of the method: (§4)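 Kinase counter-screen using a coupled format: the kinase's effect was read as activity of downstream ERK. Fold selectivity is the kinase IC50 relative to the IC50 from the Invitrogen ERK2 assay.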

Mus musculus [17] = assay: In vivo inhibition of ERK in mouse xenografted with human A375SM cells assessed as inhibition RSK phosphorylation at 100 mg/kg, po administered qd for 20 days measured after 2 to 24 hrs post final dosage; assay type: functional, organism-based; summary of the method: as §2
CHL-1 = assay: Antiproliferative activity against human CHL-1 cells measured after 96 hrs by Cell Titer-Glo assay; assay type: functional, cell-based; details: CHL-1, 96 h
Summary of the method: (§5)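 Cells in DMEM/10 mM HEPES/10% FBS added after compound, incubated 96 h at 37 °C, 5% CO2; equilibrated 15 min at room temperature, viability by CellTiter-Glo luminescence. IC50 from 10-point, 3-fold titration curves.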

[18] = Plasma concentration in mouse xenografted with human A375SM cells at 100 mg/kg, po administered qd for 20 days measured after 8 hrs of final dose; assay type: ADME, organism-based; summary of the method: as §2
A375-SM [19] = assay: Antitumor activity against human A375SM cells xenografted in mouse assessed as tumor growth inhibition at 25 mg/kg, po administered bid for 20 days measured after final dosage relative to vehicle treated control; assay type: functional; details: 480 h, read-out: TGI; summary of the method: as §1
Homo sapiens [20] = species on record: Homo sapiens; assay: Selectivity ratio, ratio of IC50 for recombinant human GST-tagged ERK2 expressed in Escherichia coli to IC50 for MELK (unknown origin)
Summary of the method: (§6)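 Part of a counter-screen panel of 101 kinases. Fold selectivity is each kinase's IC50 relative to the IC50 from the Invitrogen ERK2 assay.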

[21] = Dose normalized AUC in rat at 0.5 mg/kg, iv; assay type: ADME, organism-based; details: in vivo
Cytochrome P450 3A4 = Cytochrome P450 3A4 (Homo sapiens, UniProt P08684); assay: Inhibition of CYP3A4 (unknown origin); assay type: ADME
Homo sapiens [22] = species on record: Homo sapiens; assay: Selectivity ratio, ratio of IC50 for recombinant human GST-tagged ERK2 expressed in Escherichia coli to IC50 for BRAF (unknown origin); summary of the method: as §4
[23] = Plasma concentration in mouse xenografted with human A375SM cells at 100 mg/kg, po administered qd for 20 days measured after 12 hrs of final dose; assay type: ADME, organism-based; summary of the method: as §2
Homo sapiens [24] = species on record: Homo sapiens; assay: Selectivity ratio, ratio of IC50 for recombinant human GST-tagged ERK2 expressed in Escherichia coli to IC50 for PDGFRalpha V561D mutant (unknown origin); summary of the method: as §6
Homo sapiens [25] = species on record: Homo sapiens; assay: Selectivity ratio, ratio of IC50 for recombinant human GST-tagged ERK2 expressed in Escherichia coli to IC50 for FLT4 (unknown origin); summary of the method: as §6
Homo sapiens [26] = species on record: Homo sapiens; assay: Selectivity ratio, ratio of IC50 for recombinant human GST-tagged ERK2 expressed in Escherichia coli to IC50 for MEK2 (unknown origin); summary of the method: as §6
A375-SM [27] = assay: Antitumor activity against human A375SM cells xenografted in mouse assessed as tumor regression at 100 mg/kg, po administered qd for 20 days measured after final dosage relative to vehicle treated control; assay type: functional; summary of the method: as §1
[28] = Inhibition of ERK in human A375SM cells harboring BRAF V600E mutant assessed as inhibition of RSK phosphorylation measured after 4 hrs by mesoscale electrochemiluminescent sandwich assay; assay type: cell-based; details: A375-SM
Summary of the method: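 A375SM (BRAF V600E melanoma) cells, 10,000 per well, treated 4 h; lysed 20 min at 4 °C in Tris/NaCl/EGTA/EDTA/Triton/NaF buffer with protease and phosphatase inhibitors. Lysate captured with biotin anti-RSK1 on streptavidin MSD plate, detected with SULFO-TAG anti-pRSK (pThr359/Ser363) overnight at 4 °C; electrochemiluminescence read. IC50 from 11-point titration.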

[29] = Tmax in mouse xenografted with human A375SM cells at 100 mg/kg, po qd; assay type: ADME, organism-based; details: in vivo; summary of the method: as §1
[30] = AUC in mouse xenografted with human A375SM cells at 25 mg/kg, po bid measured on day 20; assay type: ADME, organism-based; details: in vivo; summary of the method: as §1
Homo sapiens [31] = species on record: Homo sapiens; assay: Selectivity ratio, ratio of IC50 for recombinant human GST-tagged ERK2 expressed in Escherichia coli to IC50 for PDGFRalpha D842V mutant (unknown origin); summary of the method: as §6
[32] = Tmax in mouse xenografted with human A375SM cells at 25 mg/kg, po bid; assay type: ADME, organism-based; details: in vivo; summary of the method: as §1
Mus musculus [33] = assay: In vivo inhibition of MEK in mouse xenografted with human A375SM cells assessed as inhibition ERK phosphorylation at 100 mg/kg, po administered qd for 20 days measured after 2 to 24 hrs post final dosage; assay type: functional, organism-based; summary of the method: as §2
[34] = Cmax in mouse xenografted with human A375SM cells at 25 mg/kg, po bid measured on day 20; assay type: ADME, organism-based; parameters: dose 25 mg/kg, route oral; details: in vivo; summary of the method: as §1
[35] = Plasma concentration in mouse xenografted with human A375SM cells at 100 mg/kg, po administered qd for 20 days measured after 2 hrs of final dose; assay type: ADME, organism-based; summary of the method: as §2
Homo sapiens [36] = species on record: Homo sapiens; assay: Selectivity ratio, ratio of IC50 for recombinant human GST-tagged ERK2 expressed in Escherichia coli to IC50 for ERK1 (unknown origin); summary of the method: as §6
[37] = biological target: Voltage-gated inwardly rectifying potassium channel KCNH2 (Homo sapiens, UniProt Q12809); assay: Inhibition of human ERG
[38] = Plasma clearance in rat at 0.5 mg/kg, iv; assay type: ADME, organism-based; summary of the method: as §3
A375-SM [39] = assay: Antiproliferative activity against human A375SM cells harboring BRAF V600E mutant measured after 96 hrs by Cell Titer-Glo assay; assay type: functional, cell-based; summary of the method: as §5
[40] = Cmax in mouse xenografted with human A375SM cells at 50 mg/kg, po bid measured on day 20; assay type: ADME, organism-based; parameters: dose 50 mg/kg, route oral; details: in vivo; summary of the method: as §1
[41] = AUC in mouse xenografted with human A375SM cells at 50 mg/kg, po bid measured on day 20; assay type: ADME, organism-based; details: in vivo; summary of the method: as §1
[42] = Plasma concentration in mouse xenografted with human A375SM cells at 100 mg/kg, po administered qd for 20 days measured after 6 hrs of final dose; assay type: ADME, organism-based; summary of the method: as §2
[43] = biological target: Mitogen-activated protein kinase 1 (Mus musculus, UniProt P63085); assay: Inhibition of mouse ERK2 preincubated for 15 mins followed by addition of IMAP peptide substrate and ATP measured after 60 mins by IMAP-FP assay
Mitogen-activated protein kinase 1 (Mus musculus, UniProt P63085), sequence (P63085 whole entry): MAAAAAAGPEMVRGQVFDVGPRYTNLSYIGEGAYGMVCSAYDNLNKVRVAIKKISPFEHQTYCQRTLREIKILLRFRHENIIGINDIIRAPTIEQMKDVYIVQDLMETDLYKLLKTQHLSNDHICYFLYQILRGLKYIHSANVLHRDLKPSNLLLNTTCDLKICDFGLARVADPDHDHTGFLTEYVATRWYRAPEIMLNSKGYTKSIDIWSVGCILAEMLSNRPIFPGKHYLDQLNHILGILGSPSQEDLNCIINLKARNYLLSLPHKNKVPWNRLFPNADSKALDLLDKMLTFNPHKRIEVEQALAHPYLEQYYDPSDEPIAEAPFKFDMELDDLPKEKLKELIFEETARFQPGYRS

Mitogen-activated protein kinase 1 (Homo sapiens, UniProt P28482), sequence (P28482 whole entry): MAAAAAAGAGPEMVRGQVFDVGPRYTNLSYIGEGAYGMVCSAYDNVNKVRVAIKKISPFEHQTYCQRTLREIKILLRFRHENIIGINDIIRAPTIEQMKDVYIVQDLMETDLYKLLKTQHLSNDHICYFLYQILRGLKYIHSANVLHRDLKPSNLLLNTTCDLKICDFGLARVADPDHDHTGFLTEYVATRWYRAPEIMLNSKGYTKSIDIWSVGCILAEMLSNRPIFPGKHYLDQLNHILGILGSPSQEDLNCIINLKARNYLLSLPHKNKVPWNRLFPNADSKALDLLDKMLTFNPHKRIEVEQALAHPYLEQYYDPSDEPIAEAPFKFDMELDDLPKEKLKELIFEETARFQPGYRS
Voltage-gated inwardly rectifying potassium channel KCNH2, sequence (Q12809 whole entry): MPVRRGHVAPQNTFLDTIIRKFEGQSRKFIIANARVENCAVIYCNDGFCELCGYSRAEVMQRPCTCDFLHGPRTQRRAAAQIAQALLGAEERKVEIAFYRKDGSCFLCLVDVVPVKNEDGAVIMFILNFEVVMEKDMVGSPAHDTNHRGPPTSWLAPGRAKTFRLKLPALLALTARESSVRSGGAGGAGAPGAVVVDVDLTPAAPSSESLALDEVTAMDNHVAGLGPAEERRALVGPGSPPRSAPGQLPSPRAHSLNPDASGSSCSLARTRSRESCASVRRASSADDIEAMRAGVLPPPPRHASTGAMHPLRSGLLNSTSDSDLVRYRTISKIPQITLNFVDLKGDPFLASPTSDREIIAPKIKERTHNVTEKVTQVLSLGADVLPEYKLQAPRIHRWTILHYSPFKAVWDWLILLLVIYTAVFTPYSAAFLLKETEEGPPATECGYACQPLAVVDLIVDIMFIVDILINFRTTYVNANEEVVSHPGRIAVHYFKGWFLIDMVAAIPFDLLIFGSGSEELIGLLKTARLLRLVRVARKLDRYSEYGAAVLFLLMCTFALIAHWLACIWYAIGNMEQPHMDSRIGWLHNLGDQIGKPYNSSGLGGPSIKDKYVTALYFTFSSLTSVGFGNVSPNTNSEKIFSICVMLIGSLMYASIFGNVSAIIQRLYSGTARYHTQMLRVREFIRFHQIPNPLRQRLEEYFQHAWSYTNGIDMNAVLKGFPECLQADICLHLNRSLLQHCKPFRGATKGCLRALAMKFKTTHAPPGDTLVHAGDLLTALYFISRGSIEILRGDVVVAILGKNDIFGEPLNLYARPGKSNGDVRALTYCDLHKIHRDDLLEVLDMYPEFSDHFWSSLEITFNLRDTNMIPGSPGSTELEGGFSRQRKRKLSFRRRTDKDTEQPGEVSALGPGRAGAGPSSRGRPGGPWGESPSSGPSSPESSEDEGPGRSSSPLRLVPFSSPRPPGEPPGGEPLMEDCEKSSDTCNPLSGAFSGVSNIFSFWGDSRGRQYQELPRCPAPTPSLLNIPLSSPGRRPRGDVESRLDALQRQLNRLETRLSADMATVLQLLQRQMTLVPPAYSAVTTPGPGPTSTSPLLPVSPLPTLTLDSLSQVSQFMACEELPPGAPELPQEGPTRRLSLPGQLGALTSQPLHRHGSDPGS
Cytochrome P450 3A4, sequence (P08684 whole entry): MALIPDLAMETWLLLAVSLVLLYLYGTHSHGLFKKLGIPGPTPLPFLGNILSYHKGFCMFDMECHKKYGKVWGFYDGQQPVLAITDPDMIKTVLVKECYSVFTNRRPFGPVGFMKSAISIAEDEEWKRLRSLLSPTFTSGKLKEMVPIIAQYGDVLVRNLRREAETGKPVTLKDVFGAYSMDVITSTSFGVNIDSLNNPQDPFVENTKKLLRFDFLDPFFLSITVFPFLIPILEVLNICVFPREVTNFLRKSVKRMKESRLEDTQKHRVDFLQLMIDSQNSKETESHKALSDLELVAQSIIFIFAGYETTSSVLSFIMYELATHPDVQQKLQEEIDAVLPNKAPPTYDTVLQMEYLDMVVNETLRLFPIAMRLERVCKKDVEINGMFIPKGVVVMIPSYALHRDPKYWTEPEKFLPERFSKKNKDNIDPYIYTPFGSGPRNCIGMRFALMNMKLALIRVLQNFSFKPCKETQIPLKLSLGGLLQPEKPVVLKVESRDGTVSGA

SMILES: Cc1cc(-c2n[nH]c3cc(Nc4nccs4)ncc23)ccn1
IC50 [8]: 56 nM

SMILES: Cc1cc(-c2n[nH]c3cc(Nc4ncc(-c5ccccc5)s4)ncc23)ccn1
IC50 [8]: > 3000 nM

Continued, in another order:

IC50 [1]: 110 nM
SMILES: Cc1cc(-c2n[nH]c3cc(NC(=O)NCCc4ccccc4)ncc23)ccn1

IC50 [3]: 77 nM
Tmax [4]: 11 h
Cmax [6]: 27 µM
bioavailability [7]: 12%
IC50 [8]: 0.2 nM
AUC [9]: 320 µM·h
fraction unbound [10]: 0.012
solubility [11]: 18 µM (≈ 6.7 µg/mL)
concentration at 24 h [12]: 0.1 µM
IC50 [13]: > 10000 nM
half-life [14]: 0.7 h
Vd [15]: 1.7 L/kg
Ratio IC50 (Homo sapiens [16]): < 100
concentration at 8 h [18]: 6.7 µM
Ratio IC50 (Homo sapiens [20]): < 100
AUC/dose [21]: 1.3 µM·h/mg/kg
IC50 (Cytochrome P450 3A4): 3900 nM
Ratio IC50 (Homo sapiens [22]): < 100
concentration at 12 h [23]: 1.6 µM
Ratio IC50 (Homo sapiens [24]): < 100
Ratio IC50 (Homo sapiens [25]): < 100
Ratio IC50 (Homo sapiens [26]): < 100
IC50 [28]: 70 nM
Tmax [29]: 4 h
AUC [30]: 95 µM·h
Ratio IC50 (Homo sapiens [31]): < 100
Tmax [32]: 11 h
Cmax [34]: 12 µM
concentration at 2 h [35]: 20 µM
Ratio IC50 (Homo sapiens [36]): < 100
clearance [38]: 35 mL/min/kg
IC50 (A375-SM [39]): 43 nM
Cmax [40]: 23 µM
AUC [41]: 240 µM·h
concentration at 6 h [42]: 5.2 µM
SMILES: Cc1cc(-c2n[nH]c3cc(NC(=O)N[C@H](C)c4ccccc4)ncc23)ccn1
Activity (A375-SM [2]): 47%
Activity (A375-SM [5]): Dose-dependent effect
inhibition (Mus musculus [17]): Active
IC50 (CHL-1): 1300 nM
inhibition in vivo at 25 mg/kg (A375-SM [19]): 82%
Activity (A375-SM [27]): 42%
inhibition (Mus musculus [33]): inactive
IC50 [37]: > 20000 nM

IC50 [43]: 420 nM
SMILES: Cc1cc(-c2n[nH]c3cc(NC(=O)CCc4ccccc4)ncc23)ccn1

IC50 [28]: > 10000 nM
SMILES: Cc1cc(-c2n[nH]c3cc(NC(=O)Nc4ccccc4)ncc23)ccn1
